Values after ≈ are worked out from the molar mass of the structure shown.
Experiments:
Format in all cases: functional
[1] = system: Candida albicans; assay: Antifungal activity against Candida albicans ATCC Y0109 after 24 hrs by micro-broth dilution method; settings: ATCC Y0109, 24 h
Procedure, shortened: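 Micro-broth dilution per NCCLS M27-A2 on the quality-control standard strain ATCC Y0109, included in each assay. Compounds were dissolved in DMSO, serially diluted in growth medium, inoculated and incubated at 35 °C, with growth read at 24 h. MIC80 is the first well showing roughly 80% growth reduction versus the drug-free well.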

[2] = system: Candida parapsilosis; assay: Antifungal activity against Candida parapsilosis ATCC 0306392 by micro-broth dilution method; settings: Lodderomyces parapsilosis
Procedure, shortened: (§1)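 Micro-broth dilution per NCCLS M27-A2. The C. parapsilosis strain is the ATCC 0306392 quality-control standard tested in each assay; the C. tropicalis strain is a clinical isolate. Compounds were in DMSO, serially diluted in growth medium, inoculated and incubated at 35 °C. MIC80 is the first well with about 80% growth reduction relative to the drug-free well.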

[3] = system: Candida tropicalis; assay: Antifungal activity against Candida tropicalis by micro-broth dilution method; procedure, shortened: as §1
[4] = system: Cryptococcus neoformans; assay: Antifungal activity against Cryptococcus neoformans ATCC BLS108 after 72 hrs by micro-broth dilution method; settings: ATCC BLS108, 72 h
Procedure, shortened: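 NCCLS M27-A2 microdilution on the ATCC BLS108 quality-control strain, tested in every assay. Compounds were taken up in DMSO, serially diluted in growth medium, inoculated and incubated at 35 °C. Growth was scored at 72 h. MIC80 is the first well with about 80% lower growth than the drug-free control well.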

[5] = system: Aspergillus fumigatus; assay: Antifungal activity against Aspergillus fumigatus after 7 days by micro-broth dilution method; settings: 168 h
Procedure, shortened: (§2)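 Broth microdilution following the NCCLS yeast reference method (M27-A2), run on clinical isolates of filamentous fungi. Compounds were dissolved in DMSO, serially diluted in growth medium, inoculated and incubated at 35 °C. Growth was read at 7 days. MIC80 is the first well with about 80% less growth than the drug-free well.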

[6] = system: Trichophyton rubrum; assay: Antifungal activity against Trichophyton rubrum after 7 days by micro-broth dilution method; settings: 168 h; procedure, shortened: as §2
[7] = Antifungal activity against Fonsecaea compacta by micro-broth dilution method; procedure, shortened: as §2
[8] = system: Nannizzia gypsea; assay: Antifungal activity against Microsporum gypseum after 7 days by micro-broth dilution method; settings: 168 h; procedure, shortened: as §2

| SMILES | MIC80 [1] | MIC80 [2] | MIC80 [3] | MIC80 [4] | MIC80 [5] | MIC80 [6] | MIC80 [7] | MIC80 [8] |
| --- | --- | --- | --- | --- | --- | --- | --- | --- |
| OC(Cn1cncn1)(Cn1cncn1)c1ccc(F)cc1F [FLUCONAZOLE] | 4 mg/L (≈ 13.1 µM) | 1 mg/L (≈ 3.27 µM) | 1 mg/L (≈ 3.27 µM) | 1 mg/L (≈ 3.27 µM) | 64 mg/L (≈ 209 µM) | 0.25 mg/L (≈ 0.816 µM) | 16 mg/L (≈ 52.2 µM) | 0.25 mg/L (≈ 0.816 µM) |
| CCC(C)n1ncn(-c2ccc(N3CCN(c4ccc(OCC5COC(Cn6cncn6)(c6ccc(Cl)cc6Cl)O5)cc4)CC3)cc2)c1=O (configuration not stated) [ITRACONAZOLE] | 1 mg/L (≈ 1.42 µM) | 0.25 mg/L (≈ 0.354 µM) | 0.25 mg/L (≈ 0.354 µM) | 1 mg/L (≈ 1.42 µM) | 1 mg/L (≈ 1.42 µM) | 0.0156 mg/L (≈ 0.0221 µM) | 0.25 mg/L (≈ 0.354 µM) | 0.0156 mg/L (≈ 0.0221 µM) |
| CC(=O)N1CCN(c2ccc(OCC3COC(Cn4ccnc4)(c4ccc(Cl)cc4Cl)O3)cc2)CC1 (configuration not stated) [KETOCONAZOLE] | 0.0625 mg/L (≈ 0.118 µM) | 0.0625 mg/L (≈ 0.118 µM) | 0.0625 mg/L (≈ 0.118 µM) | 0.0625 mg/L (≈ 0.118 µM) | 1 mg/L (≈ 1.88 µM) | 0.0625 mg/L (≈ 0.118 µM) | 0.0625 mg/L (≈ 0.118 µM) | 0.0039 mg/L (≈ 0.00734 µM) |
| C[C@@H](c1ncncc1F)[C@](O)(Cn1cncn1)c1ccc(F)cc1F [VORICONAZOLE] | 0.0156 mg/L (≈ 0.0447 µM) | 1 mg/L (≈ 2.86 µM) | 0.25 mg/L (≈ 0.716 µM) | 0.0156 mg/L (≈ 0.0447 µM) | > 64 mg/L | 0.0039 mg/L (≈ 0.0112 µM) | 0.0156 mg/L (≈ 0.0447 µM) | 0.0039 mg/L (≈ 0.0112 µM) |
